Usually MIC stands for the least concentration at which growth counts as inhibited. Read a low MIC as inhibition by little substance.

We go through eight compounds from ChEMBL document CHEMBL2040749, “Novel polycyclic 'cage'-1,2-diamines as potential anti-tuberculosis agents” (2012).

Common to all, as to format: functional
Assay [1] has as its system Mycobacterium tuberculosis. Put plainly: Antitubercular activity against multi-drug resistant Mycobacterium tuberculosis after 21 days by BACTEC MGIT 960 method. To be noted: 504 h. In short, it runs like this:
(§1)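 Compounds dissolved in 100% methanol (10 mg/mL stock), sonicated, filter-sterilised, diluted in sterile water; twofold serial dilutions, working range 8 to 0.125 µg/mL. Strains grown in Middlebrook 7H9 + OADC at 37 °C; inoculum adjusted to McFarland 1, diluted tenfold to 10^5 CFU/mL into MGIT tubes. Drug-free control received a 1:100 inoculum. MIC is the lowest dilution negative when the control turns positive. Triplicate.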

For assay [2], the system named is Mycobacterium tuberculosis. Put plainly: Antitubercular activity against extensively drug-resistant Mycobacterium tuberculosis after 21 days by BACTEC MGIT 960 method. To be noted: 504 h. The method, boiled down: as §1
Assay [3] relates to Mycobacterium tuberculosis. Kind of assay: Ratio of SQ109 MIC to compound MIC for extensively drug-resistant Mycobacterium tuberculosis.
For assay [4], the system named is Mycobacterium tuberculosis. Kind of assay: Ratio of SQ109 MIC to compound MIC for multi-drug resistant Mycobacterium tuberculosis.

Turning to `CC(C)=CCC/C(C)=C/CNCCNC1C2CC3CC(C2)CC1C3.Cl.Cl` (stereo not drawn), the MIC in assay [1] is 2 µg/mL; in assay [2], 4 µg/mL.
On to `CC(C)=CCC/C(C)=C/CNC(=O)CN1[C@H]2C3C4CC5C6C4C2C6[C@@]1(O)C53` (mixture of isomers), for which the MIC in assay [1] stood at 4 µg/mL; in assay [2], 8 µg/mL.
In the same order, the values of `CC(C)=CCC/C(C)=C/CNCC(=O)N[C@]12O[C@H]3C4C5CC(C6C5C3C61)C42` (mixture of isomers) are 4 µg/mL and 8 µg/mL.
Consider `CC(C)=CCC/C(C)=C/CNCCN[C@@H]1C2C3CC4C5C3CC2C5C41.Cl.Cl` (mixture of isomers), for which the figures for the MIC in assay [1] and in assay [2] were 4 µg/mL and 8 µg/mL, respectively.
With `CC(C)=CCC/C(C)=C/CNCCN[C@]12O[C@H]3C4C5CC(C6C5C3C61)C42.Cl.Cl` (mixture of isomers), the figures for the MIC in assay [1] and in assay [2] were 2 µg/mL and 4 µg/mL, respectively.
In the same order, the values of `CC(C)=CCC/C(C)=C/CNCCN[C@@H]1C2C3CC4C5C3C1C5[C@@H](O)C42.Cl.Cl` (mixture of isomers) are 2 µg/mL and 4 µg/mL.
Consider `CC(C)=CCC/C(C)=C/CNCCN1[C@H]2C3C4CC5C6C4C2C6[C@@]1(O)C53.Cl.Cl` (mixture of isomers), for which the values for the minimum inhibitory concentration (MIC) in assay [1] and in assay [2] were 2 µg/mL and 4 µg/mL, respectively.
As to `CC(C)=CCC/C(C)=C/CNCCNC1C2C3CC4C5CC(C42)C1C53.Cl.Cl` (racemic), the MIC in assay [1] came out at 1 µg/mL; in assay [2], 2 µg/mL. The Ratio in assay [3] and in assay [4] was 2 in each case.
